Test results from ChEMBL document CHEMBL5096226, “Structure-Activity Relationship Study of Momordica Saponin II Derivatives as Vaccine Adjuvants” (J Med Chem, 2022).
Active and inactive are the calls of the source.

Key:
Type in all cases: functional, organism-based
Mus musculus [1] = assay: Immuno-adjuvant activity in BALB/c mouse Splenocyte assessed as increase in CD4+ surface expression of PD-1 at 50 ug, sc administered on day 0, 14 and 28 and measured at week 6 post immunization by flow cytometry analysis; conditions: dose 50.0 µg, time 6.0 weeks
Method in brief: (§1)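 Female BALB/c mice (8–10 wk, six per group) given OVA 20 μg s.c. with adjuvant on days 0, 14, 28; spleens taken at week 6. Splenocytes stained with viability dye, Fc-blocked, surface-stained 30 min. For intracellular cytokines, cells stimulated 5 h with leukocyte activation cocktail plus GolgiPlug, then fixed/permeabilized. IL-21 detected with IL-21R Fc chimera. All steps at 4 °C. Read as MFI, mean ± SEM.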

Splenocyte [2] = assay: Immuno-adjuvant activity in BALB/c mouse Splenocyte assessed as increase in CD4+ T cells at 100 ug, sc administered on day 0, 14 and 28 and measured at week 6 post immunization by flow cytometry analysis; conditions: dose 100.0 µg, time 6.0 weeks; method in brief: as §1
Mus musculus [3] = assay: Immuno-adjuvant activity in BALB/c mouse assessed as increase in anti-OVA IgG antibody in serum at 50 ug, sc administered on day 0, 14 and 28 and measured at 2, 4 and 6 weeks in presence of chicken egg ovalbumin by ELISA; conditions: dose 50.0 µg, time 2-6 weeks
Method in brief: (§2)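 Female BALB/c mice (8–10 wk, six per group) immunized s.c. with OVA 20 μg ± adjuvant on days 0, 14, 28. Tail-vein serum taken before each dose and 2 wk after the last. ELISA on OVA-coated (0.1 μg/mL) plates in borate saline pH 8.2. Twofold serum dilutions in duplicate, overnight at 4 °C. HRP anti-mouse IgG/subclass applied 4 h, OPD substrate, read at 490 nm. Concentrations from reference-serum standard curves (4-parameter fit).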

Mus musculus [4] = assay: Immuno-adjuvant activity in BALB/c mouse assessed as increase in IL-4 expressing CD4+ effector T cells in spleen at 100 ug, sc administered on day 0, 14 and 28 and measured at week 6 post immunization by flow cytometry analysis; conditions: T-cell, dose 100.0 µg, time 6.0 weeks; method in brief: as §1
Mus musculus [5] = assay: Immuno-adjuvant activity in BALB/c mouse assessed as increase in IL-21 expressing CD4+ effector T cells in spleen at 100 ug, sc administered on day 0, 14 and 28 and measured at week 6 post immunization by flow cytometry analysis; conditions: T-cell, dose 100.0 µg, time 6.0 weeks; method in brief: as §1
Mus musculus [6] = assay: Immuno-adjuvant activity in BALB/c mouse assessed as reduction in TFR cells in spleen at 100 ug, sc administered on day 0, 14 and 28 and measured at week 6 post immunization by flow cytometry analysis; conditions: dose 100.0 µg, time 6.0 weeks
Method in brief: (§3)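 Female BALB/c mice (8–10 wk, six per group), OVA 20 μg s.c. plus adjuvant on days 0, 14, 28; spleens collected week 6. Single-cell splenocyte suspensions stained and analysed by flow cytometry. TFH gated PD-1+Bcl6+Foxp3−CD4+CD3+, TFR PD-1+Bcl6+Foxp3+CD4+CD3+, dark zone GC B cells CXCR4hiCD86loFas+GL-7+CD19+. Steps at 4 °C. Mean ± SEM; unpaired t tests.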

Mus musculus [7] = assay: Immuno-adjuvant activity in BALB/c mouse assessed as increase in CD19+ B cells in spleen at 100 ug, sc administered on day 0, 14 and 28 and measured at week 6 post immunization by flow cytometry analysis; conditions: dose 100.0 µg, time 6.0 weeks; method in brief: as §3
Mus musculus [8] = assay: Immuno-adjuvant activity in BALB/c mouse assessed as increase in ratio of TFH to TFR cells at 100 ug, sc administered on day 0, 14 and 28 and measured at week 6 post immunization by flow cytometry analysis; conditions: dose 100.0 µg, time 6.0 weeks; method in brief: as §3
Mus musculus [9] = assay: Immuno-adjuvant activity in BALB/c mouse assessed as increase in anti-OVA Ig2a antibody in serum at 100 ug, sc administered on day 0, 14 and 28 and measured at 4 and 6 weeks in presence of chicken egg ovalbumin by ELISA; conditions: dose 100.0 µg, time 4-6 weeks; method in brief: as §2
Mus musculus [10] = assay: Immuno-adjuvant activity in BALB/c mouse assessed as increase in dark zone B cells at 100 ug, sc administered on day 0, 14 and 28 and measured at week 6 post immunization by flow cytometry analysis; conditions: dose 100.0 µg, time 6.0 weeks; method in brief: as §3
Splenocyte [11] = assay: Immuno-adjuvant activity in BALB/c mouse Splenocyte assessed as increase in CD8+ T cells at 100 ug, sc administered on day 0, 14 and 28 and measured at week 6 post immunization by flow cytometry analysis; conditions: dose 100.0 µg, time 6.0 weeks; method in brief: as §1
Mus musculus [12] = assay: Immuno-adjuvant activity in BALB/c mouse assessed as increase in follicular helper T cells in spleen at 100 ug, sc administered on day 0, 14 and 28 and measured at week 6 post immunization by flow cytometry analysis; conditions: T-cell, dose 100.0 µg, time 6.0 weeks; method in brief: as §3
Mus musculus [13] = assay: Immuno-adjuvant activity in BALB/c mouse assessed as increase in anti-OVA IgG1 antibody in serum at 100 ug, sc administered on day 0, 14 and 28 and measured at 4 weeks in presence of chicken egg ovalbumin by ELISA; conditions: dose 100.0 µg; method in brief: as §2
Mus musculus [14] = assay: Immuno-adjuvant activity in BALB/c mouse assessed as increase in IL-4 expressing CD4+ effector T cells in spleen at 20 ug, sc administered on day 0, 14 and 28 and measured at week 6 post immunization by flow cytometry analysis; conditions: T-cell, dose 20.0 µg, time 6.0 weeks; method in brief: as §1
Mus musculus [15] = assay: Immuno-adjuvant activity in BALB/c mouse assessed as reduction in TFR cells in spleen at 20 ug, sc administered on day 0, 14 and 28 and measured at week 6 post immunization by flow cytometry analysis; conditions: dose 20.0 µg, time 6.0 weeks; method in brief: as §3
Mus musculus [16] = assay: Immuno-adjuvant activity in BALB/c mouse assessed as increase in anti-OVA Ig2a antibody in serum at 20 ug, sc administered on day 0, 14 and 28 and measured at 4 and 6 weeks in presence of chicken egg ovalbumin by ELISA; conditions: dose 20.0 µg, time 4-6 weeks; method in brief: as §2
Mus musculus [17] = assay: Immuno-adjuvant activity in BALB/c mouse assessed as increase in CD19+ B cells in spleen at 20 ug, sc administered on day 0, 14 and 28 and measured at week 6 post immunization by flow cytometry analysis; conditions: dose 20.0 µg, time 6.0 weeks; method in brief: as §3
Mus musculus [18] = assay: Immuno-adjuvant activity in BALB/c mouse assessed as increase in ratio of TFH to TFR cells at 20 ug, sc administered on day 0, 14 and 28 and measured at week 6 post immunization by flow cytometry analysis; conditions: dose 20.0 µg, time 6.0 weeks; method in brief: as §3
Mus musculus [19] = assay: Immuno-adjuvant activity in BALB/c mouse Splenocyte assessed as increase in CD4+ T cells at 20 ug, sc administered on day 0, 14 and 28 and measured at week 6 post immunization by flow cytometry analysis; conditions: dose 20.0 µg, time 6.0 weeks; method in brief: as §1
Mus musculus [20] = assay: Immuno-adjuvant activity in BALB/c mouse assessed as increase in anti-OVA IgG2a antibody in serum at 20 ug, sc administered on day 0, 14 and 28 and measured at 2 weeks in presence of chicken egg ovalbumin by ELISA; conditions: dose 20.0 µg; method in brief: as §2
Mus musculus [21] = assay: Immuno-adjuvant activity in BALB/c mouse assessed as increase in dark zone B cells at 20 ug, sc administered on day 0, 14 and 28 and measured at week 6 post immunization by flow cytometry analysis; conditions: dose 20.0 µg, time 6.0 weeks; method in brief: as §3
Mus musculus [22] = assay: Immuno-adjuvant activity in BALB/c mouse assessed as increase in IL-21 expressing CD4+ effector T cells in spleen at 20 ug, sc administered on day 0, 14 and 28 and measured at week 6 post immunization by flow cytometry analysis; conditions: T-cell, dose 20.0 µg, time 6.0 weeks; method in brief: as §1
Mus musculus [23] = assay: Immuno-adjuvant activity in BALB/c mouse assessed as increase in anti-OVA IgG antibody in serum at 20 ug, sc administered on day 0, 14 and 28 and measured at 2, 4 and 6 weeks in presence of chicken egg ovalbumin by ELISA; conditions: dose 20.0 µg, time 2-6 weeks; method in brief: as §2
Mus musculus [24] = assay: Immuno-adjuvant activity in BALB/c mouse Splenocyte assessed as increase in CD8+ T cells at 20 ug, sc administered on day 0, 14 and 28 and measured at week 6 post immunization by flow cytometry analysis; conditions: dose 20.0 µg, time 6.0 weeks; method in brief: as §1
Mus musculus [25] = assay: Immuno-adjuvant activity in BALB/c mouse assessed as increase in follicular helper T cells in spleen at 20 ug, sc administered on day 0, 14 and 28 and measured at week 6 post immunization by flow cytometry analysis; conditions: T-cell, dose 20.0 µg, time 6.0 weeks; method in brief: as §3

Measured: Activity

C[C@@H]1O[C@@H](O[C@H]2[C@H](O)[C@@H](C(=O)NCCCCCCCCCCC(=O)OCc3ccccc3)O[C@@H](O[C@H]3CC[C@]4(C)[C@H]5CC=C6[C@@H]7CC(C)(C)CC[C@]7(C(=O)O[C@@H]7O[C@H](C)[C@H](O)[C@H](O)[C@H]7O[C@@H]7O[C@@H](C)[C@H](O[C@@H]8OC[C@@H](O)[C@H](O)[C@H]8O)[C@@H](O[C@@H]8O[C@H](CO)[C@@H](O)[C@H](O[C@@H]9OC[C@@H](O)[C@H](O)[C@H]9O)[C@H]8O)[C@H]7O)[C@H](O)C[C@@]6(C)[C@]5(C)CC[C@H]4[C@]3(C)C=O)[C@@H]2O[C@@H]2O[C@H](CO)[C@H](O)[C@H](O)[C@H]2O)[C@H](O)[C@H](O)[C@H]1O
active: Mus musculus [1] | Splenocyte [2] | Mus musculus [3] | Mus musculus [4] | Mus musculus [5] | Mus musculus [6] | Mus musculus [7] | Mus musculus [8] | Mus musculus [9] | Mus musculus [10] | Splenocyte [11] | Mus musculus [12] | Mus musculus [13]

CC[C@H](C)[C@H](C[C@H](O)CC(=O)O[C@@H]1[C@H](O)[C@@H](O[C@@H]2O[C@@H](C)[C@H](O[C@@H]3OC[C@@H](O)[C@H](O[C@@H]4OC[C@](O)(CO)[C@H]4O)[C@H]3O)[C@@H](O)[C@H]2O)[C@H](OC(=O)[C@]23CCC(C)(C)C[C@H]2C2=CC[C@@H]4[C@@]5(C)CC[C@H](O[C@@H]6O[C@H](C(=O)O)[C@@H](O)[C@H](O[C@@H]7OC[C@@H](O)[C@H](O)[C@H]7O)[C@H]6O[C@@H]6O[C@H](CO)[C@H](O)[C@H](O)[C@H]6O)[C@@](C)(C=O)[C@@H]5CC[C@@]4(C)[C@]2(C)C[C@H]3O)O[C@@H]1C)OC(=O)C[C@@H](O)C[C@H](O[C@@H]1O[C@@H](CO)[C@H](O)[C@H]1O)[C@@H](C)CC
active: Mus musculus [14] | Mus musculus [15] | Mus musculus [16] | Mus musculus [17] | Mus musculus [18] | Mus musculus [19] | Mus musculus [20] | Mus musculus [21] | Mus musculus [22] | Mus musculus [23] | Mus musculus [24] | Mus musculus [25]
